The source of these data is ChEMBL document CHEMBL1153229, “The first synthetic agonists of FFA2: Discovery and SAR of phenylacetamides as allosteric modulators” (Bioorg Med Chem Lett, 2010).

The subject of one series is Rattus norvegicus. The series can be described thus: AUC in Sprague-Dawley rat at 0.5 mg/kg, iv. It is filed as ADME, organism-based, Plasma. The arrangement: dose 0.5 mg/kg, route intravenous. The conditions noted are these: in vivo. Summed up:
(§1)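 Male Sprague-Dawley rats dosed 0.5 mg/kg iv.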

A short description of series [1]: Volume of distribution at steady state in Sprague-Dawley rat at 0.5 mg/kg, iv. It is filed as ADME, organism-based. The arrangement: dose 0.5 mg/kg, route intravenous. As to conditions: in vivo, read-out: Vdss. The procedure, abridged:
as §1

Series [2] in a line: AUC in mouse at 5 mg/kg, po. Further details: dose 5 mg/kg, route oral. It is filed as ADME, organism-based. The conditions noted are these: plasma.
The target in series [3] is T1, Free fatty acid receptor 2 (Homo sapiens) (UniProt O15552).
T1 sequence (whole entry): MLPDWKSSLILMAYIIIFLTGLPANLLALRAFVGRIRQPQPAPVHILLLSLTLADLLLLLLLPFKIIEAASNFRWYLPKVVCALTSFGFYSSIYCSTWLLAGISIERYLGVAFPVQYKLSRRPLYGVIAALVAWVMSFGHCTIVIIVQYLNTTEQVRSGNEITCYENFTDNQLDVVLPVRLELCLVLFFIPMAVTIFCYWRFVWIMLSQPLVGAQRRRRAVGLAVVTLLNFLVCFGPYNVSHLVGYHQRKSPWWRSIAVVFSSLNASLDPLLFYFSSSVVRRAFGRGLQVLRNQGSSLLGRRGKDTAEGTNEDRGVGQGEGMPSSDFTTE
The series can be described thus: Agonist activity at human FFA2 receptor expressed in CHO cells assessed as inhibition of forskolin-induced cAMP production relative to acetate. Format: functional, cell-based. Summed up: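 Suspended cells, 10,000 per well, in Hank's balanced salt solution with 25 mM HEPES and 0.01% (w/v) BSA. Stimulated with forskolin (5 μM final) plus serially diluted test ligands, room temperature for 30 min. Antibody and lysis reagents then added, followed by overnight dark incubation with detection solution. Luminescence read (RLU). Efficacy expressed relative to acetate. Means of four experiments.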
On the technique in general: cAMP levels reflect the balance of adenylyl cyclase and phosphodiesterase activity.

Series [4] concerns Mus musculus. The series can be described thus: Reduction in plasma free fatty acid level in overnight fasted FFA2 knockout C57BL/6 mouse at 3 mg/kg, ip after 15 mins. Format: functional, organism-based. The arrangement: dose 3 mg/kg. Summed up:
(§2)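 Male-unspecified C57BL6 mice, wild type or FFA2 knockout, fasted overnight. Given compound or vehicle (10% dimethyl acetamide, 10% ethanol, 30% propylene glycol, 50% saline) ip at 10 ml/kg. Tail blood sampled before and 15 minutes after injection. Plasma FFA measured by enzymatic kit. Ten animals per group; t test.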

The subject of series [5] is Mus musculus. Briefly: Reduction in plasma free fatty acid level in overnight fasted FFA2 knockout C57BL/6 mouse at 20 mg/kg, ip after 15 mins. The arrangement: dose 20 mg/kg. It is filed as functional, organism-based. The procedure, abridged:
as §2

Series [6] has as its target T2, Free fatty acid receptor 3 (Homo sapiens) (UniProt O14843).
T2 sequence (whole entry): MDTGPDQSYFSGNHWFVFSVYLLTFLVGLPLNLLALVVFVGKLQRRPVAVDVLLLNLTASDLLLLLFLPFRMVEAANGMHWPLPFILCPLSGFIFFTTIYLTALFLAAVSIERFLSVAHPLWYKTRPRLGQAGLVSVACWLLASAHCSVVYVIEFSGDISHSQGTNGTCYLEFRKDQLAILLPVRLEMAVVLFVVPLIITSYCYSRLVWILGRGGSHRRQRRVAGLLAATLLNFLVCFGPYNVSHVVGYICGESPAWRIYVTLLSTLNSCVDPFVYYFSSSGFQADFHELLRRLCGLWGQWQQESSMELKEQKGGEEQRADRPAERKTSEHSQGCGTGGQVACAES
Briefly: Agonist activity at FFA3 receptor up to 30 uM. Format: functional.

Series [7] has as its target Hydroxycarboxylic acid receptor 2 (Homo sapiens) (UniProt Q8TDS4). The series can be described thus: Agonist activity at GPR109A up to 30 uM. It is filed as functional.

As usually defined, the AUC is concentration integrated over time. Read a high AUC as more exposure.

Calls of active or inactive are those of the source. The calls are words filed in the database; no cut-off is given here.

Sequence of Hydroxycarboxylic acid receptor 2 (Homo sapiens) (Q8TDS4 whole entry): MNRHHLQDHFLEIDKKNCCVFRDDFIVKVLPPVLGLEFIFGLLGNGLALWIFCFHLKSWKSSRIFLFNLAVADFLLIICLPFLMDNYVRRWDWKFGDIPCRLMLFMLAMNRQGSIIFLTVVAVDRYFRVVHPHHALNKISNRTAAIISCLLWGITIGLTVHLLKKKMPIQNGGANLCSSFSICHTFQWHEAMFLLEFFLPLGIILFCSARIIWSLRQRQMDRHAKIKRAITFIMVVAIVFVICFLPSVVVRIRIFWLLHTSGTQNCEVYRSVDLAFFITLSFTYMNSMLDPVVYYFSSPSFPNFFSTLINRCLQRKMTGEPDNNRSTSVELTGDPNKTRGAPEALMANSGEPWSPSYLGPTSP

In the case of `CC(C)[C@H](C(=O)Nc1ncc(F)s1)c1ccc(Cl)cc1`, the area under the curve (AUC) in the series with Rattus norvegicus amounted to 194 µg·h/L; in series [2], 62000 ng·h/mL. Also, the Vd in series [1] was determined as 9.8 L/kg. The Efficacy in series [3] stood at 103%. The outcome (with Mus musculus [4]; in series [6]; in series [7]) was inactive. Besides, the outcome with Mus musculus [5] was Active.
